Screening results (PubChem BioAssay)
The list is not random: actives were taken first. Their share in the collection is about 2.8%.
SDO1 yeast rescue – compounds rescuing growth of sdo1-depleted yeast, bone marrow failure model. S. cerevisiae sdo1-depleted JHY4D growth rescue, OD600 30 h; active compounds read high; pdr5 snq2 efflux-pump mutant strain. z-score at 10 µM. 140,000 compounds, 0.21% hits;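 active = z-score above 3 at both the 24 hr and the 30 hr optical density reads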;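 also: z-score against mean and SD of all compound wells on the same plate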
bCat KO growth – beta-catenin-lacking colon tumor cell growth suppression | HCT116 beta-catenin knockout viability, CellTiter-Glo, 60 h; active compounds read low | 140,000 compounds, 1.5% hits | viability, % at 10 µM | AID 818;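 active = viability at or under a set limit, the compound median less 4 SD, cut at about 6% in these data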;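 also: 0% = Hyamine 1622 control at 20 µM and 100% = untreated cell control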
BB579 growth dn – reduces growth of yeast BB579 in restrictive medium; S. cerevisiae BB579 growth, OD615, 48 h; inhibition, % at 10 µM; 140,000 compounds, 0.51% hits; AID 804;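 active = inhibition above a set limit, 3 SD over the mean compound inhibition, cut at about 44% in these data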
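System: Saccharomyces cerevisiae DeaD strain BB579, replicative lifespan model yeast. Buffer or medium: restrictive glucose-based CSMM-D medium. Doses: one dose, 10 µM compound with 0.25% DMSO. Timing: 4 h preincubation and 48 h exposure at 30 °C. Detection: turbidity as optical density at 615 nm. Benchmarks: amphotericin B 10 µg/mL, positive.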
Yeast life ext – yeast lifespan extension | S. cerevisiae growth with nicotinamide, OD615; deaD strain in restrictive glucose medium | inhibition of the nicotinamide effect, % at 10 µM | 130,000 compounds, 0.68% hits;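 active = inhibition above a set limit, placed 3 SD over the median of all compounds, cut at about 26% in these data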;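 also: 0% = nicotinamide-treated wells and 100% = cells grown without nicotinamide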
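Measured by: optical density (absorbance) at 615 nm; System: modified budding yeast, DeaD strain; Medium: restrictive CSMM-D dextrose medium; Timing: 4 h preincubation then 48 h treatment at 30 °C.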
HCT116 PTEN-null – PTEN-deleted cell growth suppression. HCT116 PTEN-null viability, CellTiter-Glo, 60 h; active compounds read low. viability, % at 10 µM. 140,000 compounds, 1.2% hits. AID 827;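 active = viability at or below a set limit, 4 SD under the median of all tested compounds, cut at about 3.7% in these data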;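 also: PTEN knockout HCT116 line with beta catenin targeted HCT116 as companion control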
The depositor's hits bear a star.

`CC1=CC(=C2C(=O)c3ccccc3C2=O)C=C(C)N1Cc1ccco1` gave SDO1 yeast rescue 0.36, bCat KO growth 65, BB579 growth dn -26, Yeast life ext -18 and HCT116 PTEN-null 87.
For CC(=O)Nc1nc(C)c(-c2csc(Nc3cccc([N+](=O)[O-])c3)n2)s1 the results were SDO1 yeast rescue 0.02, bCat KO growth 1.8*, BB579 growth dn -42, Yeast life ext -12 and HCT116 PTEN-null 1.7*.
CN(C)c1ccc(S(=O)(=O)NCC(=O)OCC(=O)Nc2cc(Cl)cc(Cl)c2)cc1[N+](=O)[O-] was read as SDO1 yeast rescue -0.18, bCat KO growth 92, BB579 growth dn -16, Yeast life ext 16 and HCT116 PTEN-null 96.
Screening O=C1OC2(CCCCC2)OC(=O)C1=CNc1nc2ccccc2s1 returned SDO1 yeast rescue 0.91, bCat KO growth 96, BB579 growth dn -42, Yeast life ext 69* and HCT116 PTEN-null 104.
For CCOc1ccccc1NC(=O)CC(O)(C(F)(F)F)C(F)(F)F the results were SDO1 yeast rescue -0.46, bCat KO growth 91, BB579 growth dn -11 and HCT116 PTEN-null 90.
For CC1=C(/C=N/Nc2ccc([N+](=O)[O-])cc2[N+](=O)[O-])C(C)(C)CCC1 the results were SDO1 yeast rescue 0.36, bCat KO growth 80, BB579 growth dn -9, Yeast life ext -6 and HCT116 PTEN-null 81.
For CC(C)[C@H](NC(=O)NCCc1ccc(F)cc1)C(=O)O the results were SDO1 yeast rescue -0.15, bCat KO growth 11, BB579 growth dn -13, Yeast life ext -1 and HCT116 PTEN-null 12.
CCCC(=O)N1CCN(c2ccc(NC(=O)c3cc4ccccc4o3)cc2)CC1 was read as SDO1 yeast rescue -0.51, bCat KO growth 90, BB579 growth dn -15, Yeast life ext -7 and HCT116 PTEN-null 80.
Screening CCc1cc(=O)oc2cc3occ(C)c3cc12 returned SDO1 yeast rescue -0.45, bCat KO growth 78, BB579 growth dn -7, Yeast life ext -4 and HCT116 PTEN-null 87.
For COc1cccc(N2CCN(c3ncnc4c3[nH]c3ccc(F)cc34)CC2C)c1 (stereo not drawn) the results were SDO1 yeast rescue -2.3, bCat KO growth 2.0*, BB579 growth dn -8, Yeast life ext -3 and HCT116 PTEN-null 1.6*.
Screening CCOC(=O)N1CCN(C(=O)c2ccc3c(=O)n(CC4CCCO4)c(=S)[nH]c3c2)CC1 (stereo not drawn) returned SDO1 yeast rescue -0.28, bCat KO growth 82, BB579 growth dn -32, Yeast life ext 2 and HCT116 PTEN-null 110.
`O=C(N/N=C/c1ccccc1)c1c(O)c2ccccc2[nH]c1=O` gave SDO1 yeast rescue -1.4, bCat KO growth 60, BB579 growth dn -29, Yeast life ext 59* and HCT116 PTEN-null 61.
Cc1ccc(C)c2[nH]c(=O)c(C(c3nnnn3C(C)(C)C)N3CC=C(c4ccc(F)cc4)CC3)cc12 (stereo not drawn) was read as SDO1 yeast rescue -0.42, bCat KO growth 66, BB579 growth dn -30, Yeast life ext 4 and HCT116 PTEN-null 67.
`O=c1c(C(c2ccccc2)c2c(O)sc3ccccc3c2=O)c(O)sc2ccccc12` gave SDO1 yeast rescue -1, bCat KO growth 85, BB579 growth dn -9, Yeast life ext 26* and HCT116 PTEN-null 79.
`C/C(=N\NC(=O)CNc1cccc(C)c1)c1ccc(Br)s1` gave SDO1 yeast rescue -1.4, bCat KO growth 79, BB579 growth dn -35, Yeast life ext -5 and HCT116 PTEN-null 88.
COc1cccc(-c2cc(C(=O)NCCN3CCOCC3)no2)c1 was read as SDO1 yeast rescue -0.65, bCat KO growth 100, BB579 growth dn -25, Yeast life ext 10 and HCT116 PTEN-null 115.
For CCCCC[n+]1ccn(C2=C([O-])c3ccccc3C(=O)/C2=N\S(=O)(=O)c2ccccc2)c1 the results were SDO1 yeast rescue 1.3, bCat KO growth 3.3*, BB579 growth dn -34, Yeast life ext -16 and HCT116 PTEN-null 5.
Screening O=C(N/N=C/C(Cl)=C\c1ccccc1)c1cnccn1 returned SDO1 yeast rescue 0.74, bCat KO growth 4.0*, BB579 growth dn -28, Yeast life ext -20 and HCT116 PTEN-null 6.
COc1ccc(/C=C(/C(=O)c2ccc(Cl)cc2Cl)n2cncn2)cc1 was read as SDO1 yeast rescue -0.94, bCat KO growth 83, BB579 growth dn -12, Yeast life ext 43* and HCT116 PTEN-null 82.
Screening COc1cccc(/C=N/NC(=O)c2c(-c3ccccc3)noc2C)c1O returned SDO1 yeast rescue 0.55, bCat KO growth 5.8*, BB579 growth dn -20, Yeast life ext -6 and HCT116 PTEN-null 7.
For COc1cc(/C=C(/C#N)c2nc3ccccc3[nH]2)ccc1OCC(=O)Nc1ccccc1C(C)C the results were SDO1 yeast rescue -3.2, bCat KO growth 1.2*, BB579 growth dn -6, Yeast life ext -6 and HCT116 PTEN-null 0.7*.
Cc1ccc(C(NC(=O)C(C)C)c2cc([N+](=O)[O-])c3cccnc3c2O)cc1 (stereo not drawn) was read as SDO1 yeast rescue -0.75, bCat KO growth 9, BB579 growth dn 86*, Yeast life ext -3 and HCT116 PTEN-null 11.
`CC(C)N1C(=O)/C(=C\c2nc3ccccc3c(=O)n2-c2ccccc2)c2ccccc21` gave SDO1 yeast rescue -1.3, bCat KO growth 7, BB579 growth dn -34, Yeast life ext 16 and HCT116 PTEN-null 3.1*.
`CCCCOc1ccc(C2OC34CCCCC3C(C#N)(C#N)C2(C#N)C(=N)O4)cc1` (stereo not drawn) gave SDO1 yeast rescue -0.28, bCat KO growth 89, BB579 growth dn 2, Yeast life ext -4 and HCT116 PTEN-null 100.
`COc1ccc(Oc2c(Cl)cnn(-c3ccc(F)cc3)c2=O)cc1` gave SDO1 yeast rescue 0.17, bCat KO growth 95, BB579 growth dn -50, Yeast life ext 2 and HCT116 PTEN-null 93.
Screening CCCCOC(=O)Nc1nc2ccccc2s1 returned SDO1 yeast rescue -0.49, bCat KO growth 95, BB579 growth dn -48, Yeast life ext -21 and HCT116 PTEN-null 100.
Cc1ccc2nc(N3CCC(C(=O)O)CC3)nc(-c3ccccc3)c2c1 was read as SDO1 yeast rescue -1.1, bCat KO growth 96, BB579 growth dn -3, Yeast life ext -25 and HCT116 PTEN-null 85.
Screening CC1=C(C#N)C(c2cccnc2)C2=C(CC(c3ccc(Cl)cc3)CC2=O)N1 (stereo not drawn) returned SDO1 yeast rescue 0.04, bCat KO growth 81, BB579 growth dn -8, Yeast life ext -4 and HCT116 PTEN-null 82.
For Cc1ccc(NC(=O)CN2CCN(CCN=CC3=C(O)CC(c4ccccc4)CC3=O)CC2)cc1 (stereo not drawn) the results were SDO1 yeast rescue 0.82, bCat KO growth 91, BB579 growth dn -35, Yeast life ext 60* and HCT116 PTEN-null 95.
COc1ccc(Oc2c(Cl)cnn(-c3ccc(Cl)c(Cl)c3)c2=O)cc1 was read as SDO1 yeast rescue -0.66, bCat KO growth 1.0*, BB579 growth dn -3, Yeast life ext -18 and HCT116 PTEN-null 0.7*.
